The structures appear in SMILES notation. A value given as a limit tells only on which side of the number the result lay.

Usually IC50 stands for the concentration needed to halve the response being measured. Low readings indicate higher potency, high ones lower potency. A word on the Ki: it is the equilibrium dissociation constant of an inhibitor or competing ligand from its target.

In assay [1] the target is T1, D(2) dopamine receptor (Rattus norvegicus, UniProt P61169). Briefly: Inhibition of [3H]spiperone binding to rat striatal dopamine receptor D2 was determined in vitro. In outline:
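Rat striatal membranes in 0.05 M Tris-HCl pH 7.6 with 0.1% ascorbic acid and salts, at 5 mg wet weight/mL. Incubated with [3H]spiperone at 37 °C for 10 min. Nonspecific binding defined with 1 μM (+)-butaclamol. Bound ligand separated by glass-fibre filtration and counted by liquid scintillation. IC50 by log-logit regression.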

Assay [2] deals with T1, D(2) dopamine receptor. Briefly: Inhibition of [3H]raclopride binding to rat striatal dopamine receptor D2. In outline:
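Rat striatal membranes were homogenised in 0.05 M Tris-HCl pH 7.6, washed by centrifugation, then resuspended with 0.1% ascorbic acid and salts at 5 mg original wet weight/mL. Nonspecific binding was set with 1 μM (+)-butaclamol. Filtration on glass-fibre filters, scintillation counting. Ki by nonlinear regression (LIGAND), Cheng–Prusoff, all experiments pooled.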

Assay [3] relates to Rattus norvegicus. As to the kind of experiment: Block of apomorphine-induced response measured as hyperactivity injected ip 60 min prior to apomorphine hydrochloride(1 mg/kg, sc). It is filed as functional. In outline: (§1)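 Male Sprague-Dawley rats (270–325 g). Compounds in saline or acetic acid/water given ip (5 ml/kg) 60 min before apomorphine HCl 1 mg/kg sc into neck. […] At least six dose levels, 6–8 rats each. ED50 by regression with Fieller's theorem 95% confidence limits.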

Assay [4] has as its system Rattus norvegicus. Briefly: Block of apomorphine-induced response measured as hypothermia injected ip 30 min prior to apomorphine hydrochloride(1 mg/kg, sc). It counts as functional. In outline: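 Male Sprague-Dawley rats (200–250 g) housed at 21 ± 0.5 °C, groups of n = 6, given saline or compound ip 30 min before apomorphine HCl 1 mg/kg sc. Rectal core temperature taken before dosing, before apomorphine and 15 min after it. Changes are percent of control mean.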

Assay [5] has as its system Rattus norvegicus. As to the kind of experiment: Block of apomorphine-induced response measured as stereotypies injected ip 60 min prior to apomorphine hydrochloride(1 mg/kg, sc). It counts as functional. In outline:
as §1

The species named for assay [6] is Rattus norvegicus. Briefly: The catalepsy was measured in rat by using bar test. It counts as functional. In outline: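 Horizontal bar 7 cm high, 1.5 cm diameter. Rat forepaws placed over it at 20, 40, 60, 90, 120 and 240 min after ip dosing. Descent latency timed, 60 s cutoff. Cataleptic = mean over 15 s from the three longest latencies. Saline controls included.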

[7] abbreviates: Rattus norvegicus, read-out: ED50.

T1 sequence (P61169 whole entry): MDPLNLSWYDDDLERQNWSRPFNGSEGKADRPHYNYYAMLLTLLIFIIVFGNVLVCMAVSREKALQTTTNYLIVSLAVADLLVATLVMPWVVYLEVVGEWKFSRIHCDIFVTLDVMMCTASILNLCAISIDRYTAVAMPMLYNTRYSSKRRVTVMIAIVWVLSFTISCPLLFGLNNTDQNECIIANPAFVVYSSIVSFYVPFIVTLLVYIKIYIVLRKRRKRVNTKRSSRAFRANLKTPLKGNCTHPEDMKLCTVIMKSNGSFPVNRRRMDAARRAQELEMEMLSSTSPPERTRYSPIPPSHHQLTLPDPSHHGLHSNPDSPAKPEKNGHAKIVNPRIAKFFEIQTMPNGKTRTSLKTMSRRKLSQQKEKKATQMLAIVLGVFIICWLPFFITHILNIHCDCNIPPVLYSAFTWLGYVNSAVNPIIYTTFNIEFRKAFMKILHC

Regarding `COc1cc(Br)cc(C(=O)NC[C@@H]2CCCN2Cc2ccc(F)cc2)c1OC`, in assay [1], the IC50 stood at 126 nM.
On to `COc1cccc(C(=O)NC2CCN(Cc3ccccc3)CC2)c1OC`, for which the IC50 in assay [1] is 6.3 nM.
Compound `COc1cc(Br)c(OC)c(C(=O)NC[C@H]2CCCN2Cc2ccccc2)c1OC` yielded a 50% inhibitory concentration (IC50) in assay [1] of 1860 nM.
Regarding `CCN1CCC[C@H]1CNC(=O)c1c(OC)c(Cl)cc(Cl)c1OC`, the IC50 in assay [1] was more than 10000 nM.
The same measure, in the same setting: the result for `CCc1cc(Cl)c(OC)c(C(=O)NC[C@H]2CCCN2Cc2ccc(F)cc2)c1O` reads 29 nM; that for `COc1cc(Br)c(O)c(C(=O)NC2CCN(Cc3ccccc3)CC2)c1OC`, 0.36 nM.
Compound `COc1c(Cl)cc(Cl)c(OC)c1C(=O)NC1CCN(Cc2ccccc2)CC1` showed an IC50 in assay [1] of 3450 nM.
The same measure, in the same setting: under `CCc1cc(Cl)c(OC)c(C(=O)NC2CCN(Cc3ccccc3)CC2)c1O` stands 9.4 nM.
Consider `COc1c(Cl)cc(Cl)c(O)c1C(=O)NC[C@H]1CCCN1Cc1ccc(F)cc1`, for which the half-inhibitory concentration (IC50) in assay [1] turned out to be 21 nM.
`COc1ccc(Br)c(O)c1C(=O)NC1CCN(Cc2ccccc2)CC1` yielded an IC50 in assay [1] of 41 nM.
The compound `COc1cc(Br)c(OC)c(C(=O)NC[C@H]2CCCN2Cc2ccc(F)cc2)c1O` had an IC50 in assay [1] of 124 nM.
For the compound `COc1ccc(Br)c(O)c1C(=O)NC[C@H]1CCCN1Cc1ccc(F)cc1`, the IC50 in assay [1] amounted to 28 nM. Besides, the Ki in assay [2] came to 0.43 nM. The ED50 turned out to be 2 µmol/kg in assay [3] (setting [7]), 1.7 µmol/kg in assay [4], 13.2 µmol/kg in assay [5] (setting [7]) and 27 µmol/kg in assay [6].
Consider `COc1cccc(C(=O)NC[C@H]2CCCN2Cc2ccccc2)c1OC`, for which, in assay [1], the IC50 worked out at 21 nM.
In turn, `COc1cc(Br)cc(C(=O)NC[C@H]2CCCN2Cc2ccccc2)c1OC` gave an IC50 in assay [1] of 1.4 nM. In assay [2], the Ki turned out to be 0.024 nM. Also, the results for the ED50 in assay [3] (setting [7]) and in assay [5] (setting [7]) were 1.2 µmol/kg and 1.4 µmol/kg, respectively.
Turning to `COc1cc(Br)cc(C(=O)NC[C@H]2CCCN2Cc2ccc(F)cc2)c1OC`, the half-inhibitory concentration (IC50) in assay [1] worked out at 0.65 nM. In other words, the sub-nanomolar range.
In assay [1], `COc1ccc(Br)c(O)c1C(=O)NC[C@H]1CCCN1Cc1ccccc1` came in with an IC50 of 18 nM. In assay [2], the inhibition constant Ki was 0.8 nM. The ED50 is 5.6 µM/kg in assay [3] and 18.6 µM/kg in assay [5].
On to `COc1c(Cl)cc(Cl)c(OC)c1C(=O)NC[C@H]1CCCN1Cc1ccc(F)cc1`, for which the IC50 in assay [1] was 2380 nM.
For the compound `CCN1CCC[C@H]1CNC(=O)c1c(OC)ccc(Br)c1O`, the ED50 in assay [4] was found to be 0.6 µmol/kg; in assay [6], 1 µmol/kg.
`CCN1CCC[C@H]1CNC(=O)c1cc(Br)cc(OC)c1OC` yielded an inhibitory constant (Ki) in assay [2] of 0.018 nM. Also, the results for the ED50 in assay [4] and in assay [6] were 0.005 µmol/kg and 0.39 µmol/kg, respectively.
Regarding `CCN1CCC[C@H]1CNC(=O)c1cccc(OC)c1OC`, the IC50 in assay [1] came out at 52 nM.
In turn, `COc1c(Cl)cc(Cl)c(O)c1C(=O)NC1CCN(Cc2ccccc2)CC1` registered an IC50 in assay [1] of 5.4 nM.
`COc1cc(Br)c(OC)c(C(=O)NC[C@H]2CCCN2Cc2ccc(F)cc2)c1OC` gave an IC50 in assay [1] of 2210 nM.
Turning to `COc1cc(Br)c(O)c(C(=O)NC[C@H]2CCCN2Cc2ccc(F)cc2)c1OC`, the Ki in assay [2] is 0.19 nM. For the same compound, the ED50 in assay [3] (setting [7]) is 1.5 µmol/kg; in assay [4] it was 1.3 µmol/kg; in assay [5] (setting [7]), 2.4 µmol/kg; in assay [6], 13 µmol/kg.
In assay [6], `CCN1CCC[C@H]1CNC(=O)c1c(O)c(Br)cc(OC)c1OC` returned an ED50 of 0.13 µmol/kg.
In turn, `COc1ccc(Br)c(O)c1C(=O)NCC1CCCN1Cc1ccccc1` (racemic) had an IC50 in assay [1] of 36 nM.
In assay [1], `COc1ccc(Br)c(O)c1C(=O)NCC1CCCN1Cc1ccccc1` (single isomer, unassigned) yielded an IC50 of 2680 nM. Also, the ED50 in assay [3] and in assay [5] was more than 80 µM/kg throughout.
Consider `CCN1CCC[C@H]1CNC(=O)c1c(O)c(Cl)cc(Cl)c1OC` [RACLOPRIDE], for which, in assay [6], the ED50 was 10 µmol/kg.
